Assay results reported in ChEMBL document CHEMBL1671655, “Anidulafungin is fungicidal and exerts a variety of postantifungal effects against Candida albicans, C. glabrata, C. parapsilosis, and C. krusei isolates” (2009).
Values after ≈ are worked out from the molar mass of the structure shown. Active and inactive are the calls of the source. The calls are words filed in the database; no cut-off is given here. Starred links: 1 amine or outer side, 2 acyl side, 3 side chain; linkers in the order of their positions; H or OH if unused. Positions of bridges follow the written chain, without caps; N, C: chain ends. Non-standard residues stand in square brackets, D forms with d. Residues, ends and D or L forms follow the SMILES beside them. *: point of attachment. pTerphenylCO(4''-OnC5H11) = CCCCCOc1ccc(-c2ccc(-c3ccc(C(=O)*)cc3)cc2)cc1; Orn(4R-OH,5R-OH) = O=C([C@H](C[C@@H](O)[C@@H](O)N[*:3])N[*:1])[*:2]; hTyr(3S-OH,4S-OH) = N[C@H](C(=O)O)[C@H](O)[C@@H](O)c1ccc(O)cc1; Pro(3S-OH,4S-Me) = C[C@H]1CN[C@H](C(=O)O)[C@H]1O; Hyp = O=C(O)[C@@H]1C[C@@H](O)CN1

Assays:
Candida albicans [1] = experiment: Fungicidal activity against Candida albicans isolate 2 assessed as log reduction in bacterial count at 4 times MIC after drug exposure for 1 hr followed by washout measured after 48 hrs in the absence of drug by PAFE study; type: functional
In short: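 Starting inoculum ~1 x 10^5 to 5 x 10^5 CFU/ml in MOPS-buffered RPMI 1640 (pH 7.0) with drug at multiples of the CLSI M27-A3 MIC. After 1 h at 35°C, cells washed and centrifuged three times at 1,400 x g for 10 min, then resuspended in warm drug-free RPMI. Shaken at 35°C and plated on SDA at 0–48 h; CFU counted after 48 h. Run twice per isolate; means.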

Pichia kudriavzevii [2] = experiment: Antifungal activity against Candida krusei isolate ATCC 6258 by CLSI M27-A3 broth microdilution method; type: functional
In short: (§1)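 CLSI M27-A3 broth microdilution in RPMI 1640 buffered to pH 7.0 with MOPS. Starting inoculum 0.5 x 10^3 to 2.5 x 10^3 cells/ml, incubated at 35°C. MIC read as the lowest concentration giving >50% growth reduction versus control. Each isolate tested on at least three occasions.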

Nakaseomyces glabratus [3] = experiment: Increase in susceptibility to calcofluor white in Candida glabrata isolate 1 assessed as cell wall damage at 4 times MIC after 1 hr relative to control; type: functional, organism-based
In short: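 Cells recovered 8 h after a 1-h drug exposure were grown to exponential phase in YPD with 1% glucose and adjusted to OD599 0.1. Undiluted and 10-fold serially diluted cultures were spotted onto YPD plates containing calcofluor white, then incubated at 30°C for 72 h. Growth compared with no-drug control cells; triplicate.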

Nakaseomyces glabratus [4] = experiment: Antifungal activity against Candida glabrata isolate 1 assessed as cell wall damage at 4 times MIC by Transmission electron microscopy; type: functional, organism-based
In short: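 Cells recovered 8 h after a 1-h drug exposure were grown on SDA for 24 h at 35°C. Colonies fixed at 4°C in 0.1 M cacodylate (pH 7.2) with 2% glutaraldehyde and 2% paraformaldehyde, ethanol-dehydrated and embedded in Lowicryl K4M. Thin sections examined by transmission EM.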

Candida albicans [5] = experiment: Increase in susceptibility to SDS in Candida albicans ATCC 90028 assessed as cell wall damage at MIC after 1 hr relative to control; type: functional, organism-based
In short: (§2)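 Cells recovered 8 h after a 1-h drug exposure were grown in YPD with 1% glucose to exponential phase and adjusted to OD599 0.1. Undiluted culture and 10-fold serial dilutions were spotted onto YPD plates containing SDS (0.01 to 0.04%), then incubated 72 h at 30°C. Growth compared with unexposed control cells; triplicate.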

Candida parapsilosis [6] = experiment: Increase in susceptibility to SDS in Candida parapsilosis isolate 1 assessed as cell wall damage at 16 times MIC after 1 hr relative to control; type: functional, organism-based; in short: as §2
Candida parapsilosis [7] = experiment: Fungicidal activity against Candida parapsilosis isolate S assessed as log reduction in bacterial count at MIC after 48 hrs by time-kill analysis; type: functional; conditions: Lodderomyces parapsilosis
In short: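 Isolates subcultured twice on SDA, then suspended to 0.5 McFarland and diluted into RPMI 1640 (MOPS, pH 7.0) with or without anidulafungin, giving about 1 x 10^5 to 5 x 10^5 CFU/ml. Tubes were shaken at 35°C. Samples were taken at 0, 2, 4, 8, 12, 24 and 48 h, serially diluted 10-fold, plated on SDA, and CFU counted after 48 h at 35°C. Each isolate was run twice; mean values.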

Nakaseomyces glabratus [8] = experiment: Inhibition of Candida glabrata isolate 1 adherence to human buccal epithelial cells at 4 times MIC after 1 hr by adherence assay relative to control; type: functional, Epithelial cell
In short: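 Candida collected 8 h after a 1-h 4x MIC pulse and washout were grown on SDA for 24 h at 35°C. Buccal epithelial cells were pooled from three donors and washed in PBS. Cells (1 x 10^5/ml) were mixed 1:1 by volume with Candida (1 x 10^6/ml) and shaken 1 h at 37°C. Mixtures were filtered, washed, and Gram-stained, and Candida were counted per 100 epithelial cells. Run in duplicate on ≥2 occasions; Student's t test against unexposed controls.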

Pichia kudriavzevii [9] = experiment: Antifungal activity against Candida krusei assessed as time period for bacterial regrowth inhibition after 1 hr drug exposure; type: functional
Candida albicans [10] = experiment: Fungicidal activity against Candida albicans ATCC 90028 assessed as log reduction in bacterial count at 16 times MIC after drug exposure for 1 hr followed by washout measured after 48 hrs in the absence of drug by PAFE study; type: functional
In short: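 Inoculum of about 1 x 10^5 to 5 x 10^5 CFU/ml in MOPS-buffered RPMI (pH 7.0), shaken at 35°C and exposed to drug for 1 h. Cells then washed and centrifuged three times and resuspended in drug-free warm RPMI. Samples plated on SDA at 0, 2, 4, 8, 12, 24 and 48 h, with CFU counted after 48 h at 35°C. Run twice per isolate; values are means.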

Candida albicans [11] = experiment: Antifungal activity against Candida albicans isolate S by CLSI M27-A3 broth microdilution method; type: functional; in short: as §1
Candida parapsilosis [12] = experiment: Increase in susceptibility to SDS in Candida parapsilosis isolate 1 assessed as cell wall damage at 4 times MIC after 1 hr relative to control; type: functional, organism-based; in short: as §2
[13] = test system: Meyerozyma guilliermondii; experiment: Antifungal activity against Candida guilliermondii by NCCLS M27A broth microdilution method; type: functional

SMILES: CCCCCOc1ccc(-c2ccc(-c3ccc(C(=O)N[C@H]4C[C@@H](O)[C@@H](O)NC(=O)[C@@H]5[C@@H](O)[C@@H](C)CN5C(=O)[C@H]([C@@H](C)O)NC(=O)[C@H]([C@H](O)[C@@H](O)c5ccc(O)cc5)NC(=O)[C@@H]5C[C@@H](O)CN5C(=O)[C@H]([C@@H](C)O)NC4=O)cc3)cc2)cc1 [ANIDULAFUNGIN] ({pTerphenylCO(4''-OnC5H11)}-[Orn(4R-OH,5R-OH)]T[Hyp][hTyr(3S-OH,4S-OH)]T[Pro(3S-OH,4S-Me)]; lactam 1-C)
- log reduction (Candida albicans [1]): 1.24
- MIC (Pichia kudriavzevii [2]): 0.06 µg/mL (≈ 0.0526 µM)
- Activity (Nakaseomyces glabratus [3]): Active
- Activity (Nakaseomyces glabratus [4]): Active
- Activity (Candida albicans [5]): Active
- Activity (Candida parapsilosis [6]): Active
- log reduction (Candida parapsilosis [7]): 1.32 log CFU/ml
- inhibition (INH) (Nakaseomyces glabratus [8]): 62%
- Time (Pichia kudriavzevii [9]): >=12 hr
- log reduction (Candida albicans [10]): 2.14
- MIC (Candida albicans [11]): 0.008 µg/mL (≈ 0.00702 µM)
- Activity (Candida parapsilosis [12]): Active
- MIC90 [13]: 2 µg/mL (≈ 1.75 µM)
